RGS4 pot – RGS4 potentiators or activators, primary screen, cell-based, HEK293 M3R inducible RGS4, calcium flux; 310,000 tested, 0.92% active; carbachol calcium flux Fluo4; hits give low values; B-score at 10 µM; AID 463111, 2010;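 active = B-score of the integrated calcium signal more than 4 SD below the library mean, with starting fluorescence not abnormally high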;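 also: negative B-score means reduced calcium response which marks RGS4 activation or potentiation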
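Reagent: ECmax carbachol challenge; Test system: M3R-expressing HEK293 line, RGS4 induced by doxycycline; Schedule: overnight RGS4 induction, 30 min dye load 37 °C, 20 min compound RT; Detection: calcium dye Fluo4 fluorescence; Read-out: Agonist-evoked peak-minus-minimum fluorescence over baseline, integrated ratio, B score.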
Cl transport mod – KCC2 cotransporter modulators, thallium flux, primary screen, cell-based, HEK293 KCC2, FluoZin-2 fluorescence, MLSMR. Solute carrier family 12 member 5 (Homo sapiens), Q9H2X9. 190,000 tested, 2.2% active. KCC2 cells, thallium flux FluoZin-2 fluorescence. B-score of Tl+ flux slope (higher = more flux/activation; lower = inhibition) at 10 µM;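 active = thallium flux slope and its plate-corrected score both differing from the plate sample mean at a set confidence after two filtering rounds, in either direction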;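 also: slope of fluorescence scaled to starting intensity during 10 to 20 s after thallium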
MrgX1 antagonist – antagonists of human MrgX1 receptor, primary screen, HEK293 cells, Fluo-4 calcium flux; Mas-related G-protein coupled receptor member X1 (Homo sapiens), Q96LB2; BAM8-22 antagonism; hits give low values; B-score at 10 µM; 310,000 tested, 1.3% active; AID 588676, 2011;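 active = calcium-response B-score plate-corrected more than 3 library SD below zero, starting fluorescence within 5 deviations, no agonist response on first addition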;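 also: peak minus trough fluorescence over baseline after final BAM8-22 challenge near maximal dose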
Target sequence (Q96LB2 whole entry, looked up): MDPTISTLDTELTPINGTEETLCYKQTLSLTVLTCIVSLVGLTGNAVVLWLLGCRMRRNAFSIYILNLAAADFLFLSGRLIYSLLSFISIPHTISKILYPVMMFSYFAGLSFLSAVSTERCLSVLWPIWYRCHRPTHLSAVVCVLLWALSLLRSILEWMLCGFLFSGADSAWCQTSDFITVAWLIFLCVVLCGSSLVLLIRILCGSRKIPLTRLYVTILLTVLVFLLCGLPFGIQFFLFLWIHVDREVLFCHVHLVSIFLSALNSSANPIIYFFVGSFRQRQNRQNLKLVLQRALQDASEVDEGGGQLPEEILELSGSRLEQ
MrgX1 agonist – agonists of human MrgX1 receptor, primary screen, HEK293 cells, Fluo-4 calcium flux; 310,000 tested, 0.44% active; Mas-related G-protein coupled receptor member X1 (Homo sapiens), Q96LB2; AID 588627, 2011; B-score at 10 µM; Fluo-4 calcium fluorescence, agonist mode; hits give high values;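 active = calcium response B-score plate-corrected fluorescence ratio at least 3 library SD, with starting fluorescence B-score inside 5 SD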
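Assay system: MrgX1-expressing HEK293 cells / Amount: fifteen thousand cells per well / Doses: test compound in the initial addition of three / Timing: cells plated overnight, dye loaded 0.5 h 37 °C, 0.5 h room temperature / Technique: kinetic calcium dye fluorescence, Fluo-4 NW / Control set: positive and negative controls per plate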
RGS4 block – RGS4 inhibitors, primary screen, cell-based, HEK293 M3R inducible RGS4, calcium flux. B-score at 10 µM. AID 463165, 2010. Fluo-4 calcium flux; hits give high values; triggered by carbachol at its EC20. 310,000 tested, 0.45% active;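 active = B-score, a plate-corrected calcium signal, over three deviations above library mean, with baseline fluorescence within five deviations of library mean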;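 also: RGS4 expression induced by doxycycline in cells with stable M3 receptor; B-score is computed from the integrated fluorescence ratio over baseline after carbachol; higher B-score means a larger calcium signal and so more RGS4 inhibition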
Target sequence (P49798 whole entry, looked up): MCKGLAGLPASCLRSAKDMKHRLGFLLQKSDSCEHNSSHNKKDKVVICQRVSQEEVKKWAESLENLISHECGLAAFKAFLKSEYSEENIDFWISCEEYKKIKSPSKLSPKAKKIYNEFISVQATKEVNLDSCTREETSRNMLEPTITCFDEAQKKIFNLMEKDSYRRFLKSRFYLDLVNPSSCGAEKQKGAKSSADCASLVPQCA
MrgX1 PAM – positive allosteric modulators of MrgX1, primary screen, HEK293 cells, Fluo-4 calcium flux. B-score at 10 µM. FDSS; hits give high values. Mas-related G-protein coupled receptor member X1 (Homo sapiens), Q96LB2. 310,000 tested, 0.63% active;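 active = plate-corrected calcium response at least 3 library SD above typical, normal starting fluorescence, not activating the receptor alone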;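 also: compound read alongside a low EC10 to EC30 dose of BAM8-22 agonist; peak minus trough fluorescence over baseline measured at the second addition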
RGS4 activ val – reduced carbachol calcium response, RGS4-induced M3R cells, confirmation, RGS4 activator project, cell-based, HEK293 M3R/RGS4 inducible, calcium flux, duplicate. shares compounds with RGS4 pot. carbachol calcium flux Fluo4. inhibition, % at 10 µM. 1,100 tested, 89% active. AID 602282, 2012;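 active = inhibition above 3 SD of the buffer control wells, cut at about 41% in these data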;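 also: signal is the integrated peak-minus-minimum Fluo4 fluorescence over baseline ratio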
M3R Ca counter – RGS4 activator counter-screen hit in non-induced cells; inhibition, % at 10 µM; shares compounds with RGS4 pot; HEK293 M3R non-induced RGS4, Fluo4 calcium flux; after carbachol challenge at its EC90; 1,100 tested, 82% active;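 active = inhibition exceeding 3 SD of buffer-only control wells, cut at about 26% in these data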;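 also: percent drop in integrated peak-minus-baseline over baseline Fluo4 ratio after carbachol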
An asterisk follows results filed as active; i = inactive; nt = no result shown. Compounds with a hit are over-represented: about 4.7% of the library has one in this group of screens.

SMILES	RGS4 pot	Cl transport mod	MrgX1 antagonist	MrgX1 agonist	RGS4 block	MrgX1 PAM	RGS4 activ val	M3R Ca counter
CCCCc1cc(O)c(CCCC)c(O)c1	-8*	-0.11	-11*	i	i	i	92*	88*
O=C(Nc1ccc(S(=O)(=O)N2CCOCC2)cc1)c1cc(-c2cc(Cl)ccc2O)n[nH]1	-8.4*	0.22	i	i	i	i	93*	71*
CN1CCN(C(=O)c2ccc(COc3ccc(C(C)(C)C)cc3)o2)CC1	-7.7*	-0.77	i	i	i	i	90*	41*
Cc1cccc(S(=O)(=O)N2CCN(Cc3ccc4c(c3)OCO4)CC2)c1	-10*	nt	i	i	i	i	68*	84*
CC1CN(c2cc(-c3ccccc3)c3ccccc3n2)CC(C)O1 (configuration not stated)	i	0.054	i	i	i	i	nt	nt
COc1cc(N2N=C(c3ccccc3)CC2c2ccccc2)c(C=O)cc1C=O (configuration not stated)	i	nt	i	i	i	i	nt	nt
CN1CCN(CC(=O)N2c3ccccc3Sc3ccccc32)CC1	-11*	nt	i	i	i	i	92*	76*
Nc1ncnc2c1ncn2[C@@H]1O[C@H](COP(=O)(O)O)[C@@H](O)[C@H]1O	i	nt	i	i	i	i	nt	nt
COc1cccc(CNC(=O)CCC2CCCN(c3cc(C)nc(N(C)C)n3)C2)c1 (configuration not stated)	-11*	-0.73	i	i	i	i	90*	72*
Nc1ccc2c(c1)C(=O)C(=O)c1ccccc1-2	-8.7*	0.56	i	i	i	i	68*	48*
Cc1ccc(Cl)cc1NC1=NC(=S)N(C(C)C)C12CCCCC2	-8.3*	0.88	i	i	i	i	80*	41*
CCCCNc1c(-c2ccc(OC)c(Sc3ccc(OC)cc3)c2)nc2ccccn12	-11*	nt	i	i	i	i	91*	71*
Cn1c(=O)c2c(ncn2CCOc2ccc(F)cc2)n(C)c1=O	-8.9*	nt	i	i	i	i	0	0
COc1cc(C)ccc1S(=O)(=O)N1CCN(C23CC4CC(CC(C4)C2)C3)CC1	-8.9*	nt	i	i	i	i	92*	80*
CCOc1ccccc1C(=O)Nc1ccc2c(c1)C(=O)NC2=O	i	nt	i	i	i	i	nt	nt
CC(=O)Nc1ccc(N/C(N)=N/c2nc(C)cc(C)n2)cc1	i	0.77	i	i	i	i	nt	nt
N#CCCN(Cc1ccccc1)S(=O)(=O)c1cccs1	i	nt	i	i	i	i	nt	nt
O=C(NC(=S)Nc1cccnc1)c1cccs1	i	4.5	i	i	i	i	nt	nt
CC1(C(=O)NC(=S)N(Cc2ccccc2)c2ccccn2)CC1(Cl)Cl (configuration not stated)	i	-0.82	i	i	i	i	nt	nt
COc1ccc(CN=Cc2c(O)[nH]c3ccccc23)cc1	i	-0.5	i	i	i	i	nt	nt
CCOCCCNC(=O)C1CCCN(S(=O)(=O)c2ccc(-n3cnnn3)cc2)C1 (configuration not stated)	i	nt	i	i	i	i	nt	nt
COc1ccc2cc(/C=C/C(=O)c3ccco3)c(Cl)nc2c1	i	0.74	i	i	i	i	nt	nt
O=C(c1ccco1)N1CCN(Cc2cc(=O)c(OCc3ccccc3Cl)co2)CC1	i	nt	i	i	i	i	nt	nt
Cc1sc2ncnc(NCC(O)c3ccccc3)c2c1C (configuration not stated)	i	nt	i	i	i	i	nt	nt
O=c1c2cc(Br)ccc2nc2n1CCCCC2	-8.9*	0.26	i	i	i	i	80*	30*
SMILES	RGS4 pot	Cl transport mod	MrgX1 antagonist	MrgX1 agonist	RGS4 block	MrgX1 PAM	RGS4 activ val	M3R Ca counter
CC(=O)CCC(=O)N1CCCC(CNC(=O)c2ccc(-c3ccccc3)cc2)C1 (configuration not stated)	i	-1.9	i	i	i	i	nt	nt
O=C(CN1C(=O)c2ccccc2S1(=O)=O)c1ccc2c(c1)OCCO2	i	-0.16	i	i	i	i	nt	nt
O=S(=O)(c1cccs1)N1CCN(c2ccccc2)CC1	i	nt	i	i	i	i	nt	nt
Cc1cc(C)c(C#N)c(SCC(O)COc2ccc(Br)cc2)n1 (configuration not stated)	-13*	nt	i	i	i	i	94*	94*
O=C1c2ccccc2C(=O)N1c1ccc(S(=O)(=O)N2CCCCC2)cc1	i	nt	i	i	i	i	nt	nt
c1ccc(Cn2c(-c3ccccc3)c[n+]3c2SCCC3)cc1	-11*	0.42	i	i	i	i	92*	89*
N#Cc1c(-c2ccccc2)cc(-c2ccc(O)cc2)nc1N	i	nt	i	i	i	i	nt	nt
COc1ccc(S(=O)(=O)N2CCN(Cc3ccc4c(c3)OCO4)CC2)cc1	-11*	nt	i	i	i	i	62*	84*
COC(=O)c1ccc(N(CC(=O)NC2CCCC2)C(=O)c2ccc(C)s2)cc1	-8.9*	nt	i	i	i	i	0	0
CN(C)/C=C(\C=O)c1onc(-c2ccccc2Cl)c1C#N	i	0.82	i	i	i	i	nt	nt
COc1ccc(-c2noc(CN3CCCCC3c3nccn3C)n2)cc1 (configuration not stated)	-7.6*	0.56	i	i	i	i	66*	84*
O=C1Cc2ccccc2Sc2cc(OCCCN3CCCCC3)ccc21	i	0.12	i	i	i	i	nt	nt
Cc1nc2ccccn2c1-c1csc(Nc2cccc(O)c2)n1	-8.4*	-0.5	nt	nt	i	nt	57*	0
COC(=O)c1cc2occc2n1Cc1nc(-c2cccc(Cl)c2)oc1C	-8.9*	0.89	i	i	i	i	94*	83*

Screens as filed in PubChem.
